Results taken from article PMC7641749 (Nucleic Acids Research, 2020).

Columns and labels:
DROSHA = assay: Co-IP of overexpressed DROSHA with ERH; format: binding, human; details: ectopic DROSHA co-expressed with C-terminal tail of DGCR8
Summary of the method: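 HEK293E cells at 50% confluence were transfected with 5 μg total of Flag-, HA- or myc-tagged plasmids using branched/linear PEI (1:1) and harvested after 2 days. Anti-Flag, anti-HA or protein G-bound anti-myc beads were incubated with lysate 1–2 h at 4°C, washed three times and eluted in SDS buffer for western blot.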

DGCR8 = assay: Co-IP of ERH and DGCR8 in DROSHA knock-out cells; format: binding, human; details: HCT116 DROSHA knock-out cells
Summary of the method: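 HCT116 wild-type and DROSHA knock-out cells were grown in McCoy's 5A with 9% FBS. Proteins were boiled at 95°C for 5 min, separated on 8–16% Tris–glycine gels and transferred to PVDF. Detection was by infrared imaging or chemiluminescence.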

miR-144–451a = assay: ERH rescue experiment, qRT-PCR; format: cell-based, human; details: ERH ectopically expressed in ERH-depleted HEK293E cells, shERH, n = 3
Summary of the method: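 HEK293E cells at 50% confluence got shERH (3′UTR-targeting) plasmid with Fugene HD for 48 h, then were trypsinized and counted. 4E5 cells were co-transfected with 2.5 μg total of shERH, pri-miRNA expression plasmid and wild-type or homodimerization-mutant ERH plasmid (1:2:2) using 5 μl Fugene HD. Total RNA was harvested 48 h later for qRT-PCR.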

## Enhancer of Rudimentary Homolog [ERH]
DROSHA
  interaction between DROSHA and ERH: could not detect meaningful interaction
DGCR8
  interaction between ERH and DGCR8: not affected by the absence of DROSHA
miR-144–451a
  expression of miR-144: without significantly altering miR-144 expression
  expression of miR-451a: increased the expression of miR-451a
